Screening results (PubChem)
SR-BI DiI inh – blocks mouse SR-BI lipid uptake from DiI-HDL; ldlA[mSR-BI] CHO cells, DiI-HDL uptake fluorescence, 3 h; inhibition, % at 12.5 µM; 320,000 compounds, 0.96% hits;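 active = mean replicate inhibition of at least 70% and a set share of replicates each scoring 70 or more; inconclusive = meets just one of the two criteria; inactive = fails both criteria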;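 note: 0% = median of neutral control wells and 100% = median of positive control wells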
Target sequence (Q61009 whole entry, looked up): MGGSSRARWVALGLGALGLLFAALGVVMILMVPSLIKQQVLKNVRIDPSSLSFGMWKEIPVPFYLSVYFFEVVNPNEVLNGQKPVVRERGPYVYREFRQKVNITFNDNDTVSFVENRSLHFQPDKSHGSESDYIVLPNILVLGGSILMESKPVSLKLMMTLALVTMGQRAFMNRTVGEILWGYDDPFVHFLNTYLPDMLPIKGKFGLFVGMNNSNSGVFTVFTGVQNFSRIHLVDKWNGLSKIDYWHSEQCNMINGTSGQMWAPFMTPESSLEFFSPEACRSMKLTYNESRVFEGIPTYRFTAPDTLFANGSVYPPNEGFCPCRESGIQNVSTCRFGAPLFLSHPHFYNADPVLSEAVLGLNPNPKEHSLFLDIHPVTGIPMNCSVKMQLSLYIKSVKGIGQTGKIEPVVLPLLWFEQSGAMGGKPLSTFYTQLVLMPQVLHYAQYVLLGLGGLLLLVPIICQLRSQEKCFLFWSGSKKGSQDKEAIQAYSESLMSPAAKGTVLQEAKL
CaV13 FRET inh – Primary screen for inhibitors of IQ motif and Ca2+-dependent inactivation inhibitor domain binding in CACNA1D, Förster resonance energy transfer in living cells, …; HEK cells, CFP/YFP FRET ICDI-IQ, plate reader, 10 min; percent FRET-ratio fall versus neutral wells; inhibition, % at 12.3 µM; 340,000 compounds, 0.098% hits; AID 743397;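 active = mean replicate inhibition of at least 30% and at least 1% of replicates passing that level; inconclusive = only one of the two criteria is met; inactive = neither criterion is met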;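 note: 0% = median of the neutral control wells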
Vif imaging – inhibitors of HIV Vif. HEK293T cells, Vif self-association by quenched fluorescence, imaging, 24 h. inhibition, % at 7.49 µM. 340,000 compounds, 0.35% hits. AID 602346; in the data active = inhibition above about 50%, passing the limit was not always enough; inconclusive = no clear call, values can overlap the other calls; inactive = below about 31%
SR-BI uptake up – activators of SR-BI mediated HDL lipid uptake | CHO ldlA[mSR-BI] cells, DiI-HDL uptake fluorescence, 3 h; 100 = double the neutral-control signal | activation, % at 12.5 µM | 320,000 compounds, 0.096% hits | AID 504775;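 active = mean replicate activation of at least 60% and every replicate at or above 60%; inconclusive = mean or all-replicate condition met, but not both; inactive = mean below 60% and not all replicates reaching 60%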;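 note: 0% = median plate neutral-control signal and 100% = twice that signal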
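Test system: SR-BI-overexpressing, LDLR-lacking CHO cells. Measured by: DiI fluorescence, bottom read. Medium: Ham's F12 with 0.5% BSA, HEPES 25 mM, pH 7.4. Timing: 3 h uptake period with compound, 37 °C.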
NTR1 ag – NTR1 (human) agonism. AID 493036. NTR1-U2OS beta-arrestin-GFP spot imaging, agonist mode. 330,000 compounds, 0.17% hits. activation, % at 20 µM;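 active = activation at or above 40% of the spot to cytoplasm intensity ratio, with at least 20 cells analyzed; inconclusive = wells under 20 cells, flagged as cytotoxic or low count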;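 note: 0% = DMSO without peptide and 100% = 100 nM NTR1 peptide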
V-ATPase pHluor – alters yeast V-ATPase proton transport | S. cerevisiae, pHLuorin cytosolic pH fluorescence | response, % at 10 µM | 350,000 compounds, 0.37% hits; in the data active = response mostly above about 7.3%, no sharp cut-off; inactive = mostly below about 5.4%; note: actives read high
Active calls of the source: *; i = inactive; ? = inconclusive; . = no result shown; + = active, no number; ! = not active in a repeat. An excerpt weighted towards active compounds, which were near 1.7% of everything screened.

SMILES | SR-BI DiI inh | CaV13 FRET inh | Vif imaging | SR-BI uptake up | NTR1 ag | V-ATPase pHluor
O=C(Nc1ccc(CN2CCOCC2)cc1)c1ccc(-c2cccc([N+](=O)[O-])c2)o1 | 72.1* | -6.8 | -8.7 | -72.1 | 10.5 | -0.9
CCSCCOC(=O)C1=C(C)N(C)C(=O)NC1c1ccc2c(c1)OCO2 (stereo not given) | 7.8 | -9.1 | -4.0 | -7.8 | 0.2 | -3.1
COc1ccc(-c2nnc(SCC(=O)N3CCCC3)o2)cc1OC | . | . | . | . | -0.2 | .
CCOC(=O)/C(=N\Nc1ccc(OC)cc1)c1csc(Nc2ccccc2)n1 | 99.4* | -8.0 | 8.8 | -99.4 | 29.4 | -2.2
COc1ccc(N=C2S/C(=C\c3ccc(OC(C)C(=O)O)c(OC)c3)C(=O)N2CCc2c[nH]c3ccccc23)cc1 (stereo not given) | 74.9* | -4.3 | 1.2 | -74.9 | 7.3 | -1.6
Cc1ccc(NC(=O)CSC(C)C(=O)OCC(=O)N2CCN(C(=O)c3ccco3)CC2)cc1 (stereo not given) | -5.1 | -4.3 | 61.2* | 5.1 | -0.1 | 1.8
COc1cc(OC)cc(C(=O)Nc2cccc(NC(C)=O)c2)c1 | 25.4 | -4.8 | 4.4 | -25.4 | 2.3 | 2.0
Cn1nc(-c2ccc(Cl)cc2)c2cc(C(=O)NCC3CCCO3)sc21 (stereo not given) | 87.4* | ? | -7.9 | -87.4 | 5.1 | -3.0
Cc1cccc(-c2nnn(Cc3nnc(NC(=O)c4ccccc4)s3)n2)c1 | -6.9 | -3.0 | 72.7* | 6.9 | 1.3 | -2.2
COCc1[nH]nc2c1C(c1ccc(F)cc1)NC2=O (stereo not given) | . | -4.0 | . | . | . | .
CC(C)c1nc2oc3c(NCCO)ncnc3c2c2c1COC(C)(C)C2 | -239.0 | -2.5 | -0.7 | 239.0* | 1.1 | 2.9
Nc1[nH]c(C(=O)c2ccccc2)c(-c2ccc3ccccc3c2)c1C(=O)NCc1ccc(F)cc1 | . | -16.5 | . | . | . | .
Cc1ccc(NC(=O)CSc2nnc3n2CCCCC3)cc1 | -21.1 | -6.2 | -3.5 | 21.1 | 2.2 | 14.7
CCOc1ccc(/C=C/C(=O)OCC(=O)NCCc2ccc(OCC)c(OCC)c2)cc1OC | 72.6* | -5.3 | 2.2 | -72.6 | 0.8 | -0.3
Cc1ccc(S(=O)(=O)N2CCCCC2)cc1NC(=O)c1cc2ccccc2o1 | 13.8 | -5.0 | -6.0 | -13.8 | -1.0 | 26.9*
Cc1ccccc1Nc1nc(N)nc(CCl)n1 | -19.7 | -31.6 | 104.1* | 19.7 | 1.5 | -0.1
Cc1cc(N2CCNC[C@H]2C)ccc1N1CCN(Cc2ccccc2)[C@H](C)C1 | . | -9.8 | . | . | . | .
COc1ccc(-c2nnc(SCC(=O)N3CCCc4ccccc43)o2)cc1OC | -38.4 | -6.8 | 61.2* | 38.4 | -1.0 | 10.6
O=C(N/N=C/c1ccc(-c2cccc([N+](=O)[O-])c2)o1)c1ccc([N+](=O)[O-])cc1 | 81.7* | -0.2 | -4.8 | -81.7 | 5.6 | -0.3
O=C(O)c1ccc2c(=O)n(-c3ccccc3)c(=S)[nH]c2c1 | -20.3 | -4.8 | 10.5 | 20.3 | 0.7 | 2.2
Cc1ccc(-n2c(C)nc3ccsc3c2=O)cc1 | -5.5 | -5.3 | 3.7 | 5.5 | -0.2 | -1.6
CCOC(=O)C(=O)N=Nc1c(O)n(C)c2ccccc12 | -33.9 | 0.0 | 1.5 | 33.9 | -0.9 | -1.8
Cc1cccc(OCC(O)Cn2ccnc2C)c1 (stereo not given) | -11.7 | -4.4 | 0.0 | 11.7 | 0.8 | 13.2*
COc1cccc(/C=N/NC(=O)CCCC(=O)NC2CCCCC2)c1 | -21.9 | -4.0 | 3.7 | 21.9 | 3.6 | -7.2
CC1CCN(c2ccc3c(c2)S(=O)(=O)c2cccc(C(=O)NC4CCCCC4)c2C3=O)CC1 | -4.0 | -15.5 | 50.7* | 4.0 | 3.7 | 10.0
SMILES | SR-BI DiI inh | CaV13 FRET inh | Vif imaging | SR-BI uptake up | NTR1 ag | V-ATPase pHluor
CCN1CCN(c2ccc(S(=O)(=O)N3CCCCC3)cc2NC(=O)c2cc3ccccc3o2)CC1 | -4.6 | -6.1 | . | 4.6 | -0.2 | -3.2
COc1ccc(S(=O)(=O)N2CCOCC2)cc1N=Nc1sc(N)nc1-c1ccccc1 | 81.0* | -3.5 | -4.2 | -81.0 | 3.9 | -4.2
COC(=O)c1cn(CC(=O)N2CCCCCC2)c2ccccc12 | 8.0 | -3.6 | 6.9 | -8.0 | -3.0 | -0.4
O=C(COc1ccc([N+](=O)[O-])cc1)NNC(=O)c1cccs1 | -8.0 | 6.6 | 52.6* | 8.0 | -0.6 | 1.3
COc1ccc2c(C)c(Cl)c(=O)oc2c1 | -3.4 | . | 53.0* | 3.4 | -1.8 | -1.8
COc1ccc(CC(=O)NCC2CCCN(Cc3ccc(F)cc3F)C2)cc1 (stereo not given) | -7.7 | -4.4 | -4.7 | 7.7 | -1.0 | -0.5
CC1=Nc2ccc(C)cc2/C1=C/c1c(N)n2oc(C)cc2nc1=O | 92.8*! | ? | -6.3 | -66.3 | 26.6 | 2.0
COc1ccc(-c2sc3ccccc3c2/C=C/c2ccc(N)cc2)cc1 | 39.5 | -10.7 | 11.6 | -39.5 | 12.2 | 1.3
CC(NC(=O)c1ccccc1NC(=O)c1ccccc1)C(=O)N1CCOCC1 (stereo not given) | -41.0 | -14.4 | -3.3 | 41.0 | 0.1 | 0.3
O=C(CC1C(=O)NCCN1Cc1ccoc1)NCCCn1ncc2ccccc21 (stereo not given) | -9.0 | 0.0 | -9.5 | 9.0 | 1.0 | -1.0
COc1ccccc1NC(=O)C(C)OC(=O)Cc1n[nH]c(=O)c2ccccc12 (stereo not given) | -10.5 | -5.7 | -13.2 | 10.5 | -0.5 | 16.1*
COc1ccc(/C(C)=N/NC(=O)c2cccc(S(=O)(=O)N3CCCC3)c2)c(O)c1 | 102.6* | -3.1 | -0.3 | -102.6 | 1.1 | -0.8
CN1CCN(CCCNC(=O)c2cc3c(-c4ccc(Cl)cc4)nn(C)c3s2)CC1 | 39.8 | 3.5 | 13.0 | -39.8 | 3.7 | 4.3
COc1ccc(CCNC(=O)COc2coc(CN3c4ccccc4CC3C)cc2=O)cc1OC (stereo not given) | 85.0* | -4.3 | -3.3 | -85.0 | -0.1 | -4.3
COc1cc2c(cc1NC(=O)c1ccccc1F)CCCC2 | 69.1 | -5.3 | -2.9 | -69.1 | 3.2 | 2.8
CC(C)Oc1ccc(CN2CCC2(C)C(=O)Nc2ccc(Cl)c(Cl)c2)cc1 (stereo not given) | . | -6.1 | 58.0* | . | . | .
COc1ccc(C(=O)NCC2CCN(C(=O)C(=O)c3cc4ccccc4o3)CC2)cc1 | . | -7.2 | . | . | . | .
COc1ccc(N2c3ccccc3CN(Cc3ccccc3)CC2Cc2cc(OC)c(OC)c(OC)c2)cc1 (stereo not given) | . | -4.7 | -0.5 | . | . | 1.3
COC(=O)c1ccc(C(=O)Nc2nc3cc(N)c(C)cc3s2)cc1 | 80.9* | -4.6 | 6.4 | -80.9 | -0.8 | -0.6
Cc1cc(CN2CCCCC2C(=O)Nc2ccc(Oc3cccnc3)cc2)oc1C (stereo not given) | 78.6* | . | 4.3 | . | 1.0 | 3.2
COCc1cc(C)nc(SCC(=O)Oc2ccc(Cl)cc2)c1C#N | 11.5 | 47.4* | 4.5 | -11.5 | 5.9 | -2.1
